The values that follow come from article PMC12304097 (Scientific Reports, 2025).

One data set concerns cGMP. The note with it: canine model of renin-angiotensin-aldosterone system; cited from earlier work.
The next data set deals with NEP2. The note with it: cited from earlier work.
Data set [1] addresses T1, NEP2 (recombinant soluble extracellular domain) (Homo sapiens, UniProt Q495T6).
T1 sequence (Q495T6 74-779): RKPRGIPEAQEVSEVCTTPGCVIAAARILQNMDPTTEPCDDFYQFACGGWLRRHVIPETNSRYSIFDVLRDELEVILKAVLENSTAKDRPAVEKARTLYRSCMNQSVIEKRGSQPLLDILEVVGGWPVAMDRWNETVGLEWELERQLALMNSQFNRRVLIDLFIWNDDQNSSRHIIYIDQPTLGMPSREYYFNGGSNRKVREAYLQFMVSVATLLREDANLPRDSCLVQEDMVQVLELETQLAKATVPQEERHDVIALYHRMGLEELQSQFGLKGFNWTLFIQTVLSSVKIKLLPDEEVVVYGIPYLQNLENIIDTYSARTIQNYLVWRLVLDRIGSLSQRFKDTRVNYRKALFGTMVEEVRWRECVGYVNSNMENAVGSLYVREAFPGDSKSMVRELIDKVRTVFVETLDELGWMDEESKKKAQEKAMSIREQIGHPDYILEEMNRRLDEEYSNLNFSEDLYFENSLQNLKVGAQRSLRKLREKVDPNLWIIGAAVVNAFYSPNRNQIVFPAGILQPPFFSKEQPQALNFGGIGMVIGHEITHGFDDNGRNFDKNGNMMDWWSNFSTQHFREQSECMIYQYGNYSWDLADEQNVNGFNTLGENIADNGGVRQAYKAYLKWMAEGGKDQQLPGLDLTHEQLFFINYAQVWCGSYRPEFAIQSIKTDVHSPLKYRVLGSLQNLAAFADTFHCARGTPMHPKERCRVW
Put plainly: Inhibition of NEP2-mediated NP cleavage. The note with it: inhibitor 50 µM, NEP2 113 nM. Type of data set: biochemical.

Data set [2] addresses T2, NEP (recombinant soluble extracellular domain) (Homo sapiens, UniProt P08473). Put plainly: Inhibition of NEP-mediated NP cleavage. Type of data set: biochemical. The note with it: inhibitor 50 µM, NEP 9.4 nM.
The next data set deals with NEP. The note with it: cited from earlier work.
Data set [3] addresses T1, NEP2 (recombinant soluble extracellular domain). Put plainly: In vitro NP cleavage by NEP2, read by intact-ring s-IA. The note with it: sentence says the same is true for NEP2. Type of data set: in vitro ADME. Put shortly:
(§1)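 Ni-NTA-purified His-tagged soluble human ectodomains were used: NEP (aa 56–750, Expi293F) at 9.4 nM and NEP2 (aa 74–779, ExpiCHO-S) at 113 nM. Doses were activity-matched on a fluorogenic substrate. […] Reactions were stopped with EDTA buffer and read by Eu-chelate intact-ring ANP or BNP sandwich immunoassay, relative to enzyme-free sample.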

Data set [4] deals with T2, NEP (recombinant soluble extracellular domain). Put plainly: In vitro NP cleavage by NEP, read by intact-ring s-IA. Type of data set: in vitro ADME. Put shortly:
as §1

[5] abbreviates: peptide 1.45 µM, intact-ring s-IA, P < 0.005.

T2 sequence (P08473 56-750): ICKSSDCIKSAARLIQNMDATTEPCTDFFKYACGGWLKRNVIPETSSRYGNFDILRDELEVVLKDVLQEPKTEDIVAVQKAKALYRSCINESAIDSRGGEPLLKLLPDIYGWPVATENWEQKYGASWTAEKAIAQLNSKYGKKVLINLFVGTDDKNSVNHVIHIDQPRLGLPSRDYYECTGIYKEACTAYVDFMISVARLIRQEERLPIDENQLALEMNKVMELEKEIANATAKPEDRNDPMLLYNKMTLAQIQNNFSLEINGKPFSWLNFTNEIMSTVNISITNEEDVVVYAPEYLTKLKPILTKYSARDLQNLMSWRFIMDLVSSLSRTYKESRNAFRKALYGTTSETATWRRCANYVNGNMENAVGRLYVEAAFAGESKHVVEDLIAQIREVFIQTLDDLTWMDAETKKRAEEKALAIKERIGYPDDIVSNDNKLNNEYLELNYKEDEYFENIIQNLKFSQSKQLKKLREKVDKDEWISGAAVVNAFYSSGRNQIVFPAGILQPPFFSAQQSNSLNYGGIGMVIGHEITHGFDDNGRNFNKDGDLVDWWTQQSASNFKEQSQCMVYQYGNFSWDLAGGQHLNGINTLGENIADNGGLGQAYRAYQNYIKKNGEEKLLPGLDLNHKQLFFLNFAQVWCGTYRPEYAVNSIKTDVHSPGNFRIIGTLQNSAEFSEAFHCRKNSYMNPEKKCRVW

On to `C[C@H](C[C@@H](Cc1ccc(-c2ccccc2)cc1)NC(=O)CCC(=O)O)C(=O)O` [sacubitrilat], for which the “Circulating cGMP levels” value in the data set with cGMP is “increased”.
As for `CC(C)C[C@H](NP(=O)(O)O[C@@H]1O[C@@H](C)[C@H](O)[C@@H](O)[C@H]1O)C(=O)N[C@@H](Cc1c[nH]c2ccccc12)C(=O)O` [phosphoramidon], the “Inhibition of NEP2” value in the data set with NEP2 is recorded as “sensitive”. Besides, the “Effect of inhibitor on neo5-epitope formation during BNP proteolysis by NEP2” value in data set [1] (BNP 1.45 µM, neo5 s-IA) is reported as “inhibited”. Besides, the “Effect of inhibitor on ANP and BNP proteolysis by NEP2” value in data set [1] (setting [5]) is “inhibited”. Moreover, in data set [2] (BNP 1.45 µM, neo5 s-IA), the “Effect of inhibitor on neo5-epitope formation during BNP proteolysis by NEP” value was “inhibited”. For the same molecule, in data set [2] (setting [5]), the “Effect of inhibitor on ANP and BNP proteolysis by NEP” value is listed as “inhibited”. For the same molecule, the “Inhibition of NEP” value in the data set on NEP was “sensitive”.
As for “ANP: Synthetic ANP, 28 aa, aar 124–151 of UniProt P01160, Bachem”, in data set [3], the “Susceptibility to proteolysis by NEP2 relative to BNP” value is given as “more susceptible to proteolysis”. Besides, in data set [4], the “Susceptibility to proteolysis by NEP relative to BNP” value was “more susceptible to proteolysis”.
With `O=C(O)CNC(=O)C(CS)Cc1ccccc1` (centres unmarked) [thiorphan], in the data set with NEP2, the “Affinity towards NEP2, fold lower than towards NEP” value was 30 times and the “Inhibition of NEP2” value is “less potently”.
